In ChEMBL document CHEMBL4689842, “EUbOPEN Chemogenomics Library wave 1” (2021):

Test system: Fibroblast
Assay: Multiplex assay against human fibroblast
Type: toxicity, cell-based
Outline: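 Live cells were stained at seeding with Hoechst33342, BioTracker Green Microtubule Cytoskeleton Dye, MitoTracker Red and Annexin V Alexa Fluor 680, then imaged on a CQ1 microscope at 37°C and 5% CO2 after compound addition. CellPathfinder machine-learning gating split cells into Hoechst high-intensity objects or normal cells. Normal cells were split into healthy, pyknosed or fragmented nuclei, and pyknosed cells into mitotic or apoptotic. Tubulin, mitochondrial-mass and membrane-permeability phenotypes are per cents of healthy-nucleus cells.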

[1] = 12 h, 1 µM, compound concentration 1 uM, replicate 1
[2] = 12 h, 1 µM, compound concentration 1 uM, replicate 2
[3] = 12 h, 10 µM, compound concentration 10 uM, replicate 1
[4] = 12 h, 10 µM, compound concentration 10 uM, replicate 2
[5] = 24 h, 1 µM, compound concentration 1 uM, replicate 1
[6] = 24 h, 1 µM, compound concentration 1 uM, replicate 2
[7] = 24 h, 10 µM, compound concentration 10 uM, replicate 1
[8] = 24 h, 10 µM, compound concentration 10 uM, replicate 2

C=CC(=O)Nc1ccc2[nH]c(=O)n(C3CCN(Cc4ccc(-c5nc6cc[nH]c(=O)c6cc5-c5ccccc5)cc4)CC3)c2c1 [Borussertib]
Population Apoptotic (%) [1]: 64%
Population Fragmented Nuclei (%) [1]: 31%
Population Healthy Nuclei (%) [1]: 51%
Population Hoechst High Intensity Objects (%) [1]: 13%
Population Membrane Permeable-Phenotype (%) [1]: 10%
Population Mitochondria Different-Phenotype (%) [1]: 5%
Population Mitotic Cells (%) [1]: 36%
Population Normal (%) [1]: 86%
Population Pyknosed Nuclei (%) [1]: 17%
Population Tubulin-Different-Phenotype (%) [1]: 4%
Total Cell Count [1]: 169
Population Apoptotic (%) [2]: 33%
Population Fragmented Nuclei (%) [2]: 63%
Population Healthy Nuclei (%) [2]: 31%
Population Hoechst High Intensity Objects (%) [2]: 30%
Population Membrane Permeable-Phenotype (%) [2]: 11%
Population Mitochondria Different-Phenotype (%) [2]: 0%
Population Mitotic Cells (%) [2]: 66%
Population Normal (%) [2]: 69%
Population Pyknosed Nuclei (%) [2]: 5%
Population Tubulin-Different-Phenotype (%) [2]: 16%
Total Cell Count [2]: 83
Population Apoptotic (%) [3]: 60%
Population Fragmented Nuclei (%) [3]: 27%
Population Healthy Nuclei (%) [3]: 56%
Population Hoechst High Intensity Objects (%) [3]: 15%
Population Membrane Permeable-Phenotype (%) [3]: 6%
Population Mitochondria Different-Phenotype (%) [3]: 4%
Population Mitotic Cells (%) [3]: 39%
Population Normal (%) [3]: 84%
Population Pyknosed Nuclei (%) [3]: 16%
Population Tubulin-Different-Phenotype (%) [3]: 27%
Total Cell Count [3]: 304
Population Apoptotic (%) [4]: 44%
Population Fragmented Nuclei (%) [4]: 64%
Population Healthy Nuclei (%) [4]: 22%
Population Hoechst High Intensity Objects (%) [4]: 29%
Population Membrane Permeable-Phenotype (%) [4]: 25%
Population Mitochondria Different-Phenotype (%) [4]: 18%
Population Mitotic Cells (%) [4]: 55%
Population Normal (%) [4]: 71%
Population Pyknosed Nuclei (%) [4]: 12%
Population Tubulin-Different-Phenotype (%) [4]: 68%
Total Cell Count [4]: 100
Population Apoptotic (%) [5]: 66%
Population Fragmented Nuclei (%) [5]: 29%
Population Healthy Nuclei (%) [5]: 56%
Population Hoechst High Intensity Objects (%) [5]: 13%
Population Membrane Permeable-Phenotype (%) [5]: 4%
Population Mitochondria Different-Phenotype (%) [5]: 2%
Population Mitotic Cells (%) [5]: 33%
Population Normal (%) [5]: 86%
Population Pyknosed Nuclei (%) [5]: 14%
Population Tubulin-Different-Phenotype (%) [5]: 6%
Total Cell Count [5]: 170
Population Apoptotic (%) [6]: 100%
Population Fragmented Nuclei (%) [6]: 56%
Population Healthy Nuclei (%) [6]: 41%
Population Hoechst High Intensity Objects (%) [6]: 32%
Population Membrane Permeable-Phenotype (%) [6]: 5%
Population Mitochondria Different-Phenotype (%) [6]: 10%
Population Mitotic Cells (%) [6]: 0%
Population Normal (%) [6]: 67%
Population Pyknosed Nuclei (%) [6]: 2%
Population Tubulin-Different-Phenotype (%) [6]: 10%
Total Cell Count [6]: 68
Population Apoptotic (%) [7]: 55%
Population Fragmented Nuclei (%) [7]: 30%
Population Healthy Nuclei (%) [7]: 56%
Population Hoechst High Intensity Objects (%) [7]: 23%
Population Membrane Permeable-Phenotype (%) [7]: 2%
Population Mitochondria Different-Phenotype (%) [7]: 2%
Population Mitotic Cells (%) [7]: 44%
Population Normal (%) [7]: 76%
Population Pyknosed Nuclei (%) [7]: 13%
Population Tubulin-Different-Phenotype (%) [7]: 22%
Total Cell Count [7]: 347
Population Apoptotic (%) [8]: 33%
Population Fragmented Nuclei (%) [8]: 55%
Population Healthy Nuclei (%) [8]: 39%
Population Hoechst High Intensity Objects (%) [8]: 40%
Population Membrane Permeable-Phenotype (%) [8]: 4%
Population Mitochondria Different-Phenotype (%) [8]: 8%
Population Mitotic Cells (%) [8]: 66%
Population Normal (%) [8]: 59%
Population Pyknosed Nuclei (%) [8]: 5%
Population Tubulin-Different-Phenotype (%) [8]: 43%
Total Cell Count [8]: 97
